The source made the active and inactive calls. Unless noted, no cut-off for these calls is given here.
How the values were obtained:
Pseudomonas aeruginosa [1] = experiment: Antibacterial activity against Pseudomonas aeruginosa assessed as growth inhibition at 500 uM after 2 hrs by GFP reporter gene assay; type: organism-based; conditions: in vivo
Pseudomonas aeruginosa [2] = experiment: Induction of nitric oxide-dependent nirS gene expression in Pseudomonas aeruginosa at 500 uM incubated for 2 hrs under dark condition by GFP reporter gene assay relative to untreated control; type: functional
[3] = Induction of nitric oxide release in PBS buffer supplemented with L-cysteine, xanthine, xanthine oxidase assessed as nitrite release at 500 uM after 1 hr by Griess assay; type: physicochemical
Summary of the method: (§1)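 Total NO release was quantified as nitrite with Griess reagent, which detects nitrite at ≥1 μM. Because of that limit, compounds were added at 250 μM and 500 μM.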

Pseudomonas aeruginosa [4] = experiment: Antibacterial activity against Pseudomonas aeruginosa PAO1 MH602 harboring lasB promoter fused with GFP-ASV assessed as growth inhibition at 88 uM measured every 30 mins by GFP-ASV reporter gene assay; type: organism-based; conditions: pseudomonas aeruginosa, in vivo, 0.5 h, 88 µM
Summary of the method: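 Cell growth of the PAO1 PlasB::gfp(ASV) reporter strain tracked as OD600 every half hour during compound incubation, alongside GFP readings. Growth is compared against the untreated control.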

[5] = Inhibition of quorum sensing system in Pseudomonas aeruginosa PAO1 MH602 harboring lasB promoter fused with GFP-ASV assessed as reduction in GFP-ASV reporter protein expression measured every 30 mins
Summary of the method: (§2)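 P. aeruginosa PAO1 carrying a PlasB::gfp(ASV) fusion plasmid, which makes its own AHL signals, incubated with compounds at 88.8, 29.6, 9.9, 3.3 or 1.0 μM. GFP fluorescence (RFU) read every half hour. Percent QS inhibition is the percent RFU difference between sample and untreated control, taken at the time point when control fluorescence peaks.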

[6] = Inhibition of quorum sensing system in Pseudomonas aeruginosa PAO1 MH602 harboring lasB promoter fused with GFP-ASV assessed as reduction in GFP-ASV reporter protein expression at 3.2 uM measured every 30 mins relative to control; summary of the method: as §2
[7] = Inhibition of quorum sensing system in Pseudomonas aeruginosa PAO1 MH602 harboring lasB promoter fused with GFP-ASV assessed as reduction in GFP-ASV reporter protein expression at 9.8 uM measured every 30 mins relative to control; summary of the method: as §2
[8] = Inhibition of quorum sensing system in Pseudomonas aeruginosa PAO1 MH602 harboring lasB promoter fused with GFP-ASV assessed as reduction in GFP-ASV reporter protein expression at 29 uM measured every 30 mins relative to control; summary of the method: as §2
[9] = Inhibition of quorum sensing system in Pseudomonas aeruginosa PAO1 MH602 harboring lasB promoter fused with GFP-ASV assessed as reduction in GFP-ASV reporter protein expression at 88 uM measured every 30 mins relative to control; summary of the method: as §2
[10] = Inhibition of quorum sensing system in Pseudomonas aeruginosa PAO1 MH602 harboring lasB promoter fused with GFP-ASV assessed as reduction in GFP-ASV reporter protein expression at 266 uM measured every 30 mins relative to control
Pseudomonas aeruginosa [11] = experiment: Antibacterial activity against Pseudomonas aeruginosa PAO1 assessed as inhibition of biofilm formation at 150 uM after 6 hrs by crystal violet staining assay relative to control; type: functional; conditions: for inhibition at 150 µM: PAO1, 6 h
[12] = Induction of nitric oxide release in PBS buffer supplemented with L-cysteine, xanthine, xanthine oxidase assessed as nitrite release at 250 to 500 uM after 24 hrs by Griess assay; type: physicochemical; summary of the method: as §1

Row | Compound | Activity (Pseudomonas aeruginosa [1]) | fold change (FC) (Pseudomonas aeruginosa [2]) | Activity [3] | Activity (Pseudomonas aeruginosa [4]) | inhibition [5] | inhibition [6] | inhibition [7] | inhibition [8] | inhibition [9] | inhibition [10] | inhibition at 150 µM (Pseudomonas aeruginosa [11]) | Activity [12] | inhibition (Pseudomonas aeruginosa [11]) | Activity (Pseudomonas aeruginosa [2])
1 | CCCC(OC(=O)CO[N+](=O)[O-])C1=CC(=C(Br)Br)OC1=O (stereo not given) | Non-toxic | 2.5 | 29 µM | Non-toxic | Dose-dependent effect | inactive | 23.2% | 49.6% | 72.9% | 88% | 61% |  |  | 
2 | CCCCCCCCCCCC(OC(=O)CC(=O)N1CCN(/[N+]([O-])=N/OC)CC1)C1=CC(=C(Br)Br)OC1=O (stereo not given) |  |  |  | Non-toxic | Dose-dependent effect | inactive | inactive | inactive | inactive | 40.9% |  | Not Active | inactive | 
3 | CCCC(OC(=O)CO/N=[N+](\[O-])N1CCN(C(=O)OCC)CC1)C1=CC(=C(Br)Br)OC1=O (stereo not given) |  |  |  | Non-toxic | Dose-dependent effect | inactive | 4% | 22.8% | 41.5% | 65.9% |  | Not Active | inactive | 
4 | CCCCCCCCCCCC(O[N+](=O)[O-])C1=CC(=C(Br)Br)OC1=O (stereo not given) | Non-toxic |  | 17.9 µM | Non-toxic | Dose-dependent effect | inactive | inactive | inactive | 29% | 67.3% | 73% |  |  | inactive
